Laboratory results: ChEMBL document CHEMBL3352606, “Oligo-β-(1 → 3)-glucans: impact of thio-bridges on immunostimulating activities and the development of cancer stem cells” (J Med Chem, 2014)
The source made the active and inactive calls. The calls are words filed in the database; no cut-off is given here.

Assays:
[1] = test system: Mus musculus; experiment: Immunostimulation activity in BALB/c mouse assessed as production of […] in peripheral blood at 100 ug, ip by EIA; assay type: functional, organism-based
In short: (§1)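 BALB/c mice received 100 μg oligosaccharide i.p., or PBS. Mice were sacrificed at intervals and serum was stored at −80 °C for ≤1 week. IL-1β and TNF-α were measured by ELISA at 450 nm with 570 nm correction, against a standard curve run with each assay (linear regression). Mean of three experiments ± SD.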

[2] = species on record: Mus musculus; experiment: Immunostimulation activity in BALB/c mouse assessed as stimulation of monocytes measured […] post compound injection in presence of polymyxin B; assay type: functional, organism-based
In short: (§2)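 This is the HEMA-particle phagocytosis assay repeated with 10 μg/mL polymyxin B added to the samples. Peritoneal cells (1 × 10^7, RPMI-1640 with 5% FCS) and heparinised orbital-plexus blood were taken from mice injected with oligosaccharides 1 or 4 days before. Cells were Giemsa-stained, and those carrying ≥3 particles were scored positive.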

[3] = Downregulation of CDC25 expression in human Detroit 573 cells at by RT-PCR analysis; assay type: ADME, cell-based
In short: (§3)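 Total RNA was Trizol-extracted from control and treated cells (ZR-75-1 or Detroit 573; 10% heat-inactivated FCS, 37 °C, 5% CO2). 200 ng was taken through one-step RT-PCR: 30 min at 50 °C, 2 min at 95 °C, then 25 cycles with gene-specific annealing and extension. Products were run on 1.0% agarose, normalised to β-actin and quantified by densitometry. Three independent experiments, Student's t test.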

[4] = species on record: Mus musculus; experiment: Immunostimulation activity in BALB/c mouse assessed as stimulation of peritoneal macrophages measured […] post compound injection; assay type: functional, organism-based
In short: (§4)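 Mice were injected with oligosaccharides 1 or 4 days before. Peritoneal macrophages (1 × 10^7, in RPMI-1640 with 5% FCS) were incubated with HEMA particles, Giemsa-stained and differentially counted; cells with ≥3 particles were scored positive. Peripheral blood was scored the same way, using one heparinised drop from the orbital plexus. Mean of three experiments ± SD.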

[5] = test system: Mus musculus; experiment: Immunostimulation activity in BALB/c mouse assessed as production of TNF-alpha in peripheral blood at 100 ug, ip by EIA; assay type: functional, organism-based; in short: as §1
[6] = test system: ZR-75-1; experiment: Upregulation of PKC expression in human ZR-75-1 cells at by RT-PCR analysis; assay type: functional, cell-based; in short: as §3
[7] = test system: ZR-75-1; experiment: Effect on CDC25 expression in human ZR-75-1 cells at by RT-PCR analysis; assay type: functional, cell-based; in short: as §3
[8] = species on record: Mus musculus; experiment: Immunostimulation activity in BALB/c mouse assessed as stimulation of peritoneal macrophages measured […] in presence of polymyxin B; assay type: functional, organism-based; in short: as §2
[9] = species on record: Mus musculus; experiment: Immunostimulation activity in BALB/c mouse assessed as production of IL-2 in splenocytes measured 1 to 3 days post compound injection; assay type: functional, organism-based
In short: (§5)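 Purified spleen cells (2 × 10^6/mL in RPMI 1640 with 5% FCS) were cultured for 72 h at 37 °C, 5% CO2; 1 μg Concanavalin A was added to positive-control wells. Supernatants were filtered at 0.45 μm and IL-2 was measured by mouse IL-2 ELISA kit. Mean of three experiments ± SD; PBS-injected mice served as controls.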

[10] = Upregulation of PKC expression in human Detroit 573 cells at by RT-PCR analysis; assay type: ADME, cell-based; in short: as §3
[11] = species on record: Mus musculus; experiment: Immunostimulation activity in BALB/c mouse assessed as stimulation of monocytes measured […] post compound injection; assay type: functional, organism-based; in short: as §4
[12] = species on record: Mus musculus; experiment: Immunostimulation activity in BALB/c mouse assessed as stimulation of […] neutrophils measured […] in presence of polymyxin B; assay type: functional, organism-based; in short: as §2
[13] = species on record: Mus musculus; experiment: Immunostimulation activity in BALB/c mouse assessed as influx of peritoneal macrophages measured 1 to 3 days post compound injection; assay type: functional, organism-based
[14] = test system: ZR-75-1; experiment: Downregulation of CDC42 expression in human ZR-75-1 cells at by RT-PCR analysis; assay type: functional, cell-based; in short: as §3
[15] = species on record: Mus musculus; experiment: Immunostimulation activity in BALB/c mouse assessed as stimulation of […] neutrophils measured […] post compound injection; assay type: functional, organism-based; in short: as §4
[16] = test system: Mus musculus; experiment: Immunostimulation activity in BALB/c mouse assessed as production of IL-2 in conA-stimulated splenocytes at 100 ug, ip by EIA; assay type: functional, organism-based; in short: as §5
[17] = Downregulation of NF-kappaB expression in human Detroit 573 cells at by RT-PCR analysis; assay type: ADME, cell-based; in short: as §3
[18] = Upregulation of CDC42 expression in human Detroit 573 cells at by RT-PCR analysis; assay type: ADME, cell-based; in short: as §3
[19] = test system: ZR-75-1; experiment: Upregulation of NF-kappaB expression in human ZR-75-1 cells at by RT-PCR analysis; assay type: functional, cell-based; in short: as §3

OC[C@H]1O[C@@H](O[C@@H]2[C@@H](O)[C@H](O[C@@H]3[C@@H](O)[C@H](S[C@H]4[C@H](O)[C@@H](CO)OC(O)[C@@H]4O)O[C@H](CO)[C@H]3O)O[C@H](CO)[C@H]2O)[C@H](O)[C@@H](O)[C@@H]1O (stereo partly specified)
Activity [1]: Active | Activity [2]: Active | Activity [3]: Non-toxic | Activity [4]: Active | Activity [5]: Active | Activity [6]: Active | Activity [7]: inactive | Activity [8]: Active | Activity [9]: Active | Activity [10]: Toxic | Activity [11]: Active | Activity [12]: Active | Activity [13]: Active | Activity [14]: Active | Activity [15]: Active | Activity [16]: Active | Activity [17]: Non-toxic

OC[C@H]1O[C@@H](O[C@@H]2[C@@H](O)[C@H](S[C@@H]3[C@@H](O)[C@H](S[C@H]4[C@H](O)[C@@H](CO)OC(O)[C@@H]4O)O[C@H](CO)[C@H]3O)O[C@H](CO)[C@H]2O)[C@H](O)[C@@H](O)[C@@H]1O (stereo partly specified)
Activity [1]: Active | Activity [2]: Active | Activity [4]: Active | Activity [5]: Active | Activity [6]: Active | Activity [8]: Active | Activity [9]: Active | Activity [10]: Toxic | Activity [11]: Active | Activity [12]: Active | Activity [13]: Active | Activity [15]: Active | Activity [18]: Non-toxic | Activity [16]: Active | Activity [17]: Toxic

OC[C@H]1O[C@@H](S[C@@H]2[C@@H](O)[C@H](S[C@H]3[C@H](O)[C@@H](CO)OC(O)[C@@H]3O)O[C@H](CO)[C@H]2O)[C@H](O)[C@@H](O)[C@@H]1O (stereo partly specified)
Activity [2]: Active | Activity [3]: Non-toxic | Activity [4]: Active | Activity [6]: Active | Activity [7]: inactive | Activity [8]: Active | Activity [10]: Toxic | Activity [11]: Active | Activity [12]: Active | Activity [13]: Active | Activity [15]: Active | Activity [18]: Non-toxic

OC[C@H]1O[C@@H](O[C@@H]2[C@@H](O)[C@H](S[C@@H]3[C@@H](O)[C@H](O)O[C@H](CO)[C@H]3O)O[C@H](CO)[C@H]2O)[C@H](O)[C@@H](O)[C@@H]1O
Activity [1]: Active | Activity [2]: Active | Activity [3]: Non-toxic | Activity [4]: Active | Activity [5]: Active | Activity [19]: Active | Activity [6]: Active | Activity [7]: inactive | Activity [8]: Active | Activity [9]: Active | Activity [10]: Toxic | Activity [11]: Active | Activity [12]: Active | Activity [13]: Active | Activity [15]: Active | Activity [16]: Active | Activity [17]: Non-toxic
